According to ChEMBL document CHEMBL5149993, “Rational Design of Photochromic Analogues of Tricyclic Drugs” (J Med Chem, 2021):
Calls of active or inactive are those of the source. The rule behind the calls is not given here.

Key:
[1] = Thermal stability of the compound assessed as half life; assay type: physicochemical
[2] = Displacement of [3H]-QNB from Wistar rat brain membrane mAChR assessed as inhibition constant incubated for 30 mins by radioligand competitive binding assay; assay type: cell membranes
Outline: (§1)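 Female Wistar rat cortex membranes (30 μg protein) in tris-HCl with 6 mM MgCl₂, 200 pM [³H]QNB (Kd 40 pM), ligands from 1 or 10 nM to 300 μM; 30 min at 37 °C equilibrium. Filtration through GF/C filters, scintillation counting. Nonspecific binding defined with 2 μM atropine. One-site competitive fits gave IC50 and Ki; n = 4 per isomer, n = 2 for reference.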

[3] = Displacement of [3H]-QNB from Wistar rat brain membrane mAChR incubated for 30 mins by radioligand competitive binding assay; assay type: cell membranes; outline: as §1
[4] = molecular target: T1, Muscarinic acetylcholine receptor M1 (Homo sapiens) (UniProt P11229); assay: Antagonist activity at human M1 mAChR receptor expressed in HEK cells assessed as reduction in total cell response at 100 uM by real-time calcium imaging method relative to control; assay type: functional, cell-based; set-up: scale not given: the % may be the effect or the level left
T1 sequence (whole entry): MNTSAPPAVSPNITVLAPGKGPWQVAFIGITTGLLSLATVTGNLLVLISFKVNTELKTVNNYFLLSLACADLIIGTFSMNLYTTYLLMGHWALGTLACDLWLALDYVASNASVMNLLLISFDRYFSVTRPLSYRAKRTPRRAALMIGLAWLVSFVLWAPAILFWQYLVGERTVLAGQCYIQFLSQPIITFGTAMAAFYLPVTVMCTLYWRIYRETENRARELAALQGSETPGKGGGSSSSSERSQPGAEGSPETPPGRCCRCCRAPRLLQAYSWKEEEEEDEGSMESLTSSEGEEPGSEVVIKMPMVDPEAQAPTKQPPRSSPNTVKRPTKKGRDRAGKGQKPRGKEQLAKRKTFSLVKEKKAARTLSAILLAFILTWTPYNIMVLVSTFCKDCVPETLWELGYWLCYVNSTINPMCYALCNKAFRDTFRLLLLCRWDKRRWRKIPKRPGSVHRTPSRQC
Outline: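 tsA201 cells transiently transfected with human M1 (± R-GECO1), used 48–72 h post-transfection. OGB-1 AM loading at 10 μM final, 30 min, 37 °C; HEPES bath pH 7.4 with 2 mM CaCl₂. Test at 100 μM against 0.5 μM ACh; cis formed by 2 min 365 nm pre-illumination or continuous 460 nm light. Responses normalized to 0.5 μM ACh maximum; Wilcoxon signed rank test.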

[5] = test system: Cardiac atrium; assay: Anticholinergic activity in isolated CD1 mouse CCh-induced bradycardia atrium assessed as recovery of CCh-indued contraction frequency at 100 uM; assay type: functional, tissue-based
Outline: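 Right atria from CD1 male mice, 10–12 weeks, in carbogenated Krebs, pH 7.4, under 0.2 g tension. Isometric recording of spontaneous contractions after 5–10 min equilibration. Bradycardia induced with CCh 10⁻⁶ M; test compound then added and beats/min measured.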

[6] = molecular target: T2, Muscarinic acetylcholine receptor M1 (Homo sapiens, UniProt P11229); assay: Displacement of [3H]-pirenzepine from human recombinant M1 receptor expressed in CHO cells incubated for 60 mins by topcount scintillation counter method; assay type: cell-based
T2 sequence (P11229 whole entry): T1 sequence (whole entry)
Outline: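 Membranes from CHO cells with human M1 (45 μg protein), 2 nM [³H]pirenzepine (Kd 13 nM), 60 min at 22 °C. Nonspecific binding with 1 μM atropine. GF/B filtration, scintillation counting. Tested at 1, 10 and 100 μM after 30 min 365 nm irradiation of DMSO stock; % inhibition, duplicate.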

[7] = molecular target: Muscarinic acetylcholine receptor M2 (human) (UniProt P08172); assay: Displacement of [3H]AF-DX384 from human recombinant M2 receptor expressed in CHO cells by topcount scintillation counter method

Compound: CN1CCN(CC(=O)Nc2ccccc2/N=N/c2ccccc2)CC1.Cl.Cl
- half-life [1]: 3.03 h
- Ki [2]: 1.7 µM
- IC50 [3]: 9.9 µM
- Activity ([4]; filed as antagonist): 64%

Compound: CN1CCN(CC(=O)Nc2ccccc2/N=N/c2ccc(N(C)C)cc2)CC1
- Ki [2]: 5.3 µM
- IC50 [3]: 33 µM

Compound: CN1CCN(CC(=O)Nc2ccccc2/N=N\c2ccc(N(C)C)cc2)CC1
- Ki [2]: 5.3 µM
- IC50 [3]: 32 µM
- Activity [4]: 14%

Compound: CN1CCN(CC(=O)N2c3ccccc3C(=O)Nc3cccnc32)CC1
- Activity [5]: Active

Compound: CN1CCN(CC(=O)Nc2ccccc2/N=N\c2ccccc2)CC1.Cl.Cl
- half-life [1]: 3.03 h
- Ki [2]: 1.5 µM
- IC50 [3]: 9.2 µM
- Activity ([4]; filed as antagonist): 73%
- IC50 [6]: 1.9 µM
- Activity [5]: Active
- IC50 [7]: 28 µM

Compound: CN1CCN(CC(=O)Nc2ccccc2/N=N\c2cccnc2)CC1.Cl.Cl
- half-life [1]: 1.18 h
- Ki [2]: 7 µM
- IC50 [3]: 42 µM

Compound: CN1CCN(CC(=O)Nc2ccccc2/N=N/c2cccnc2)CC1.Cl.Cl
- half-life [1]: 1.18 h
- Ki [2]: 6.4 µM
- IC50 [3]: 38 µM
